Activity and inhibition data for two molecules are collected here from ChEMBL document CHEMBL4118021, “Studies of TAK1-centered polypharmacology with novel covalent TAK1 inhibitors” (Bioorg Med Chem, 2017).

Molecules are shown by their SMILES. Calls of active or inactive are those of the source. The calls are words filed in the database; no cut-off is given here.

Format in all cases: cell-based
Test [1] concerns the target T1, 80S Ribosome (Homo sapiens) (UniProt P08865+P42677+P62753+P15880+P23396+P61247+P62701+P22090+P46782+P62081+P62241+P46781+P46783+P62280+P25398+P62277+P62263+P62841+P62244+P62249+P08708+P62269+P39019+P60866+P63220+P62266+P62847+P62851+P62854+P62979+P62857+P62273+P62861+P39023+P36578+P46777+Q02878+P18124+P62424+P62917+P32969+P27635+P62906+P62913+P30050+P26373+P40429+P50914+P61313+P18621+Q07020+Q02543+P84098+P46778+P35268+P62829+P62750+P83731+P61254+P61353+P46776+P46779+P47914+P62888+P62899+P62910+P49207+P42766+P18077+Q9Y3U8+P83881+P61927+P61513+P63173+P62891+P62945+P05388+P05386). Kind of test: Binding affinity to RPL27 in human NCI-H358 cells at 1 uM by mass spectrometry based pull down assay.

For test [2], the target named is Phosphoinositide 3-kinase regulatory subunit 4 (Homo sapiens) (UniProt Q99570). Kind of test: Binding affinity to PIK3R4 in human NCI-H23 cells at 1 uM by mass spectrometry based pull down assay.
For test [3], the target named is Far upstream element-binding protein 1 (Homo sapiens) (UniProt Q96AE4). Nature of the test: Binding affinity to FUBP1 in human NCI-H23 cells at 1 uM by mass spectrometry based pull down assay.
Test [4] concerns the target Tubulin alpha-1A chain (Homo sapiens) (UniProt Q71U36). Nature of the test: Binding affinity to TUBA1A in human NCI-H23 cells at 1 uM by mass spectrometry based pull down assay.
Test [5] deals with Interleukin-1 receptor-associated kinase 1 (Homo sapiens) (UniProt P51617). Kind of test: Binding affinity to IRAK1 in human NCI-H358 cells at 1 uM by mass spectrometry based pull down assay.
Test [6] has as its target Alkyldihydroxyacetonephosphate synthase, peroxisomal (Homo sapiens) (UniProt O00116). Nature of the test: Binding affinity to AGPS in human NCI-H23 cells at 1 uM by mass spectrometry based pull down assay. Summed up:
(§1)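 NCI-H23 or NCI-H358 cells were grown and lysed. Lysates were incubated overnight at 4 °C with 1 μM biotinylated covalent probe or DMSO, then pulled down on streptavidin beads. Proteins were run on polyacrylamide gels and stained with Coomassie. Bands were excised, digested and identified by mass spectrometry.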

Test [7] deals with A-kinase anchor protein 12 (Homo sapiens) (UniProt Q02952). Nature of the test: Binding affinity to AKAP12 in human NCI-H23 cells at 1 uM by mass spectrometry based pull down assay. Summed up:
as §1

The target in test [8] is T1, 80S Ribosome (Homo sapiens). Kind of test: Binding affinity to RPS17 in human NCI-H358 cells at 1 uM by mass spectrometry based pull down assay.
In test [9] the target is MOB kinase activator 1B (Homo sapiens) (UniProt Q7L9L4). Kind of test: Binding affinity to MOB1B in human NCI-H23 cells at 1 uM by mass spectrometry based pull down assay.
Test [10] concerns the target Multifunctional protein CAD (Homo sapiens) (UniProt P27708). Nature of the test: Binding affinity to CAD in human NCI-H23 cells at 1 uM by mass spectrometry based pull down assay.
Test [11] addresses T1, 80S Ribosome (Homo sapiens). Kind of test: Binding affinity to RPL26 in human NCI-H358 cells at 1 uM by mass spectrometry based pull down assay.
The target in test [12] is HCLS1-associated protein X-1 (Homo sapiens) (UniProt O00165). Nature of the test: Binding affinity to HAX1 in human NCI-H23 cells at 1 uM by mass spectrometry based pull down assay.
The target of test [13] is Deoxyribose-phosphate aldolase (Homo sapiens) (UniProt Q9Y315). Nature of the test: Binding affinity to DERA in human NCI-H23 cells at 1 uM by mass spectrometry based pull down assay.
In test [14] the target is T1, 80S Ribosome (Homo sapiens). Kind of test: Binding affinity to RPS12 in human NCI-H23 cells at 1 uM by mass spectrometry based pull down assay.
The target in test [15] is Dual specificity mitogen-activated protein kinase kinase 1 (Homo sapiens) (UniProt Q02750). Kind of test: Binding affinity to MAP2K1 in human NCI-H358 cells at 1 uM by mass spectrometry based pull down assay.
The target in test [16] is T1, 80S Ribosome (Homo sapiens). Nature of the test: Binding affinity to RPL27 in human NCI-H23 cells at 1 uM by mass spectrometry based pull down assay.
Test [17] deals with Replication factor C subunit 5 (Homo sapiens) (UniProt P40937). Nature of the test: Binding affinity to RFC5 in human NCI-H358 cells at 1 uM by mass spectrometry based pull down assay.
Test [18] addresses Kinesin-like protein KIF1A (Homo sapiens) (UniProt Q12756). Kind of test: Binding affinity to KIF1A in human NCI-H23 cells at 1 uM by mass spectrometry based pull down assay.
The target in test [19] is TBC1 domain family member 15 (Homo sapiens) (UniProt Q8TC07). Kind of test: Binding affinity to TBC1D15 in human NCI-H23 cells at 1 uM by mass spectrometry based pull down assay.
Test [20] concerns the target Protein phosphatase 1G (Homo sapiens) (UniProt O15355). Nature of the test: Binding affinity to PPM1G in human NCI-H358 cells at 1 uM by mass spectrometry based pull down assay.
Test [21] concerns the target T1, 80S Ribosome (Homo sapiens). Kind of test: Binding affinity to RPS23 in human NCI-H23 cells at 1 uM by mass spectrometry based pull down assay.
Test [22] deals with Protein CIP2A (Homo sapiens) (UniProt Q8TCG1). Kind of test: Binding affinity to KIAA1524 in human NCI-H23 cells at 1 uM by mass spectrometry based pull down assay.
Test [23] concerns the target Protein disulfide-isomerase (Homo sapiens) (UniProt P07237). Kind of test: Binding affinity to P4HB in human NCI-H358 cells at 1 uM by mass spectrometry based pull down assay.
The target in test [24] is LIM domain kinase 1 (Homo sapiens) (UniProt P53667). Nature of the test: Binding affinity to LIMK1 in human NCI-H358 cells at 1 uM by mass spectrometry based pull down assay.
Test [25] addresses Proteasome activator complex subunit 2 (Homo sapiens) (UniProt Q9UL46). Kind of test: Binding affinity to PSME2 in human NCI-H358 cells at 1 uM by mass spectrometry based pull down assay.
Test [26] concerns the target F-actin-capping protein subunit alpha-1 (Homo sapiens) (UniProt P52907). Nature of the test: Binding affinity to CAPZA1 in human NCI-H358 cells at 1 uM by mass spectrometry based pull down assay.
The target of test [27] is MAP/microtubule affinity-regulating kinase 3 (Homo sapiens) (UniProt P27448). Kind of test: Inhibition of MARK3 in human SKCO1 cells at 1 uM after 4 hrs using biotin labeled EVAIKIIDKTQLNPTSLQK probe by mass-spectrometric analysis relative to control.

Chain of MOB kinase activator 1B (Homo sapiens) (Q7L9L4 whole entry): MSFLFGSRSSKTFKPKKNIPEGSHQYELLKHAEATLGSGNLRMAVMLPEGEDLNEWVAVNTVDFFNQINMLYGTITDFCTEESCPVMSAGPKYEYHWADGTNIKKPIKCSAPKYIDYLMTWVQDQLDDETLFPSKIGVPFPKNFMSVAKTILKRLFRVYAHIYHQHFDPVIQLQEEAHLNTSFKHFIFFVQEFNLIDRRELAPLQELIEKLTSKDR
Chain of Phosphoinositide 3-kinase regulatory subunit 4 (Homo sapiens) (Q99570 whole entry): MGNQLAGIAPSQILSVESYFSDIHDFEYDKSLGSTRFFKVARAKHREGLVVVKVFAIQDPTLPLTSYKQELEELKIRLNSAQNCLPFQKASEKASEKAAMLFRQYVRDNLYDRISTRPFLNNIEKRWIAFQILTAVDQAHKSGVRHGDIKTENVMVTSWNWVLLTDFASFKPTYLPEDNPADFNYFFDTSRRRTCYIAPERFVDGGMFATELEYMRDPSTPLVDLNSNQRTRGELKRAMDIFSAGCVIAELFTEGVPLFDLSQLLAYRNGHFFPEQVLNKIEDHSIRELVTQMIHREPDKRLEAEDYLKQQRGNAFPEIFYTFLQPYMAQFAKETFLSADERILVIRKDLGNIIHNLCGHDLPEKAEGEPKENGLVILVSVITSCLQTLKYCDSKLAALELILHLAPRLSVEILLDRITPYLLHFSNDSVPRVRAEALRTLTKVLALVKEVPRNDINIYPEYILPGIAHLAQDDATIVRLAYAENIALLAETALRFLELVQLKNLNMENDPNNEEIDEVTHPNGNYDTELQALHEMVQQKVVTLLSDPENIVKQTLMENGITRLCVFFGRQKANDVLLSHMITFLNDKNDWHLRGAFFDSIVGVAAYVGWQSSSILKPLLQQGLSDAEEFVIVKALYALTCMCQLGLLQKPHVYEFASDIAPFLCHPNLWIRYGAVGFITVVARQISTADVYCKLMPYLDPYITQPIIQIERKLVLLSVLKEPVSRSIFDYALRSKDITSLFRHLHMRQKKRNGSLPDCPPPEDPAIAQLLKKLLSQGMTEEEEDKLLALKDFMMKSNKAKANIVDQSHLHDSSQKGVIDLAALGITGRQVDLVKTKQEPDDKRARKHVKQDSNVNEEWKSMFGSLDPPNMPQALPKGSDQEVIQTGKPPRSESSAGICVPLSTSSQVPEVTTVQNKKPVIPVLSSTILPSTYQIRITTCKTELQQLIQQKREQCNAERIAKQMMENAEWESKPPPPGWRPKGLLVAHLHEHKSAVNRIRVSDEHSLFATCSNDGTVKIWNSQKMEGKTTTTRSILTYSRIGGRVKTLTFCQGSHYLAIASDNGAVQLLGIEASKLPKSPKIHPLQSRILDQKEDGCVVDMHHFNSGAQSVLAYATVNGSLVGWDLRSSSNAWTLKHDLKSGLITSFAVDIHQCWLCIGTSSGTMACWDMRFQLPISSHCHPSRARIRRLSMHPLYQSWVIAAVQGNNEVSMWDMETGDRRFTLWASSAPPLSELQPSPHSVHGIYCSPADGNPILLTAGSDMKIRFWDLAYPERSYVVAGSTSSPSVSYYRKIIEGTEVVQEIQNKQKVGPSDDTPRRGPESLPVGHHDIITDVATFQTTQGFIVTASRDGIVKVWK
Chain of Deoxyribose-phosphate aldolase (Homo sapiens) (Q9Y315 whole entry): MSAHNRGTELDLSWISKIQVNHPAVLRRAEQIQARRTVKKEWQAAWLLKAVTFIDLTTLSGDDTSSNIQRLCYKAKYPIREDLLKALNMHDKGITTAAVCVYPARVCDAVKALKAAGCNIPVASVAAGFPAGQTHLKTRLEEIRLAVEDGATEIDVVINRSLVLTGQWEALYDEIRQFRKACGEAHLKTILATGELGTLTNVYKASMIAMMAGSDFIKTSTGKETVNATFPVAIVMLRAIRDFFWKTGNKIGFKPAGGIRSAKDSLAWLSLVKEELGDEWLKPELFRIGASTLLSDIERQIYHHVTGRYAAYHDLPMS
Chain of Multifunctional protein CAD (Homo sapiens) (P27708 whole entry): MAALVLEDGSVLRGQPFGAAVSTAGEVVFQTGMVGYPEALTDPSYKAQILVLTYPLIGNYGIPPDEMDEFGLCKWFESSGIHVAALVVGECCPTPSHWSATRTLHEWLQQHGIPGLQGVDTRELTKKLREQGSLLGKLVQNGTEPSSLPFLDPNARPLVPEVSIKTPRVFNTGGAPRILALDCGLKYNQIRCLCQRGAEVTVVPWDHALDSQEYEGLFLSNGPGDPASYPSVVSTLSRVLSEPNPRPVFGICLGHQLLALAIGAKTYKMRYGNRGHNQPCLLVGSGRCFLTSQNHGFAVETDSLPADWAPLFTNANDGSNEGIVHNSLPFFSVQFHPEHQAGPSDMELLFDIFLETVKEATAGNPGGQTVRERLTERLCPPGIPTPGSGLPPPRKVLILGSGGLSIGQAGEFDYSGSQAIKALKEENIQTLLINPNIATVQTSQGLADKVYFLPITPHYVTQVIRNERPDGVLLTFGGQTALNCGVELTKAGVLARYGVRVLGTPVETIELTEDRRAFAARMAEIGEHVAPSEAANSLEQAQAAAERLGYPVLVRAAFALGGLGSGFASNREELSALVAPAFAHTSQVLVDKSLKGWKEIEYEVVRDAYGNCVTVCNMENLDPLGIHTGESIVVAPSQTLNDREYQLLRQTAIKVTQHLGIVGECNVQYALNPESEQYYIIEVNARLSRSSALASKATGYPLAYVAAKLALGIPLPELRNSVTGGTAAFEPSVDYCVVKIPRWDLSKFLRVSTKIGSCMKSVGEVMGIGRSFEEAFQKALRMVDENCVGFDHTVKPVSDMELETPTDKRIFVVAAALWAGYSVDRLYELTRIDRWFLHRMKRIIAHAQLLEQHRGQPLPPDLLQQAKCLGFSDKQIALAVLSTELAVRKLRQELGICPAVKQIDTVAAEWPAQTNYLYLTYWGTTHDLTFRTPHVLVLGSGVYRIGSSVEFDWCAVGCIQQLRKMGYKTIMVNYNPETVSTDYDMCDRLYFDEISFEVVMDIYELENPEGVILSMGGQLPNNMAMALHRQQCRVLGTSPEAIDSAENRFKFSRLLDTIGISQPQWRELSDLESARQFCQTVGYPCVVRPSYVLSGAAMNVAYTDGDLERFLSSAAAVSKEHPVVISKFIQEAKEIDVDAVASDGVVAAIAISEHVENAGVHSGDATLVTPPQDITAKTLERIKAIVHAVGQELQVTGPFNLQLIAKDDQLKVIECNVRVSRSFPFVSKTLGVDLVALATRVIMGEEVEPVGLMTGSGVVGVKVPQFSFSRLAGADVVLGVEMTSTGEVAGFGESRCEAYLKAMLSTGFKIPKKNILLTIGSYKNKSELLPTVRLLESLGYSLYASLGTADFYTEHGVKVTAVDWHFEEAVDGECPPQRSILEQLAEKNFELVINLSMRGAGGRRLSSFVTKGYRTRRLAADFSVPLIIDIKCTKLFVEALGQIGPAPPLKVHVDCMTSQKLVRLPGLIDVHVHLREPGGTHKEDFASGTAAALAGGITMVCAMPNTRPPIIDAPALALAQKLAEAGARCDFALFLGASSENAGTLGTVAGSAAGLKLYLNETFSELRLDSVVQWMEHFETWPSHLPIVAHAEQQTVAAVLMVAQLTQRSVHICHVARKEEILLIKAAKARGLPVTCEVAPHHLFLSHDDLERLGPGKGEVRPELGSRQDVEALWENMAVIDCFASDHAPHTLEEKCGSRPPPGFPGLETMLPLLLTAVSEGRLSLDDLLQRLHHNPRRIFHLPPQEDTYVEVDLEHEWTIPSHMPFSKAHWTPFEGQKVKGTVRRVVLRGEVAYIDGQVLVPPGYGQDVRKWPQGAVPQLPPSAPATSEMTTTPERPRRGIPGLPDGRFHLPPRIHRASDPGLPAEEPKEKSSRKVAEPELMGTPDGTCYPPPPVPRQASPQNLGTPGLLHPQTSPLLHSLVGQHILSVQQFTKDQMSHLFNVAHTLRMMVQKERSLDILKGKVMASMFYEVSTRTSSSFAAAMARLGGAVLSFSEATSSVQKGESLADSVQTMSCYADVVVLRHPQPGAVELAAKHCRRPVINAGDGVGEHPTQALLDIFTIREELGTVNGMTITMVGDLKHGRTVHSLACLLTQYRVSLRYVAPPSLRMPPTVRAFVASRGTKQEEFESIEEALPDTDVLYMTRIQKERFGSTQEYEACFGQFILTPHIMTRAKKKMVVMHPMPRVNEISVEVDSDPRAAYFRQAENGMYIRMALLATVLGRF
Chain of Replication factor C subunit 5 (Homo sapiens) (P40937 whole entry): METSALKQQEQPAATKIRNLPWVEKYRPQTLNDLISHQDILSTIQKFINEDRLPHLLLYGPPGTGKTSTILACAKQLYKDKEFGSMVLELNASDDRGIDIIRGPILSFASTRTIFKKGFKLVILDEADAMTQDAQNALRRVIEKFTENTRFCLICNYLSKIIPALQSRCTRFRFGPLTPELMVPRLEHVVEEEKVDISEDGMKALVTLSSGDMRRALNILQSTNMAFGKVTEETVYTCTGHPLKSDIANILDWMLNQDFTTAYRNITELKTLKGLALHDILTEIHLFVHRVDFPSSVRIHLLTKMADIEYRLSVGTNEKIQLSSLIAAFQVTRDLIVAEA
Chain of Far upstream element-binding protein 1 (Homo sapiens) (Q96AE4 whole entry): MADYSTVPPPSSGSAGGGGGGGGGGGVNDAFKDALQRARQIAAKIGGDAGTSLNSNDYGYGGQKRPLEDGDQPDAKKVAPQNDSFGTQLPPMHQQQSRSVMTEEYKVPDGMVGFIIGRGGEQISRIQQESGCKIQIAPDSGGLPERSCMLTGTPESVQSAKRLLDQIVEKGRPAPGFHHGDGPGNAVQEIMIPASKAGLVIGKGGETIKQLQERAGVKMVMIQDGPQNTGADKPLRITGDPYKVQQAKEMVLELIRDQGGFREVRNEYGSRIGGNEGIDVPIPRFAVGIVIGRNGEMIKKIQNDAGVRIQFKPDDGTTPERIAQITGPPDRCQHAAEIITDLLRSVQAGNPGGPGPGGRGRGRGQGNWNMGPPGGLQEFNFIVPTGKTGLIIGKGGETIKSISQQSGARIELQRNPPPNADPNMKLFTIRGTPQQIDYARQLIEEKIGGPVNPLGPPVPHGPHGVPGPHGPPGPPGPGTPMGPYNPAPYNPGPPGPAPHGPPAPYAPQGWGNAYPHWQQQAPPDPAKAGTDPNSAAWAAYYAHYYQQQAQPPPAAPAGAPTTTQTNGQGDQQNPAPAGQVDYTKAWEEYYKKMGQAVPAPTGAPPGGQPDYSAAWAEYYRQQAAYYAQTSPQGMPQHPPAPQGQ

On to `C=CC(=O)Nc1ccccc1Nc1nc(Nc2ccc(N3CCN(CCOCCOCCOCCNC(=O)CCCC[C@@H]4SC[C@@H]5NC(=O)N[C@@H]54)CC3)cc2)ncc1Cl`, for which the result in test [1], in test [2], in test [3], in test [4], in [5] and in test [6] was Active. Besides, the result in [7], in [8], in test [9], in test [10], in test [11] and in test [12] was Active. In addition, the outcome in test [13], in test [14], in test [15], in [16], in [17] and in test [18] was Active. In addition, the outcome in test [19], in test [20], in [21], in test [22], in test [23] and in test [24] was Active. The result in test [25] and in [26] was Active.

`C=CC(=O)Nc1ccccc1Nc1nc(Nc2ccc(N3CCN(C)CC3)cc2)ncc1Cl` displayed an inhibition in [27] of 8.6%.

For orientation: inhibition means the percentage by which the read-out fell short of the control. A lower inhibition goes with a response near the control.
